Calls of active or inactive are those of the source.
system: Candida albicans; assay: Antifungal activity against Candida albicans SC5314 infected in HeLa cells at 20 uM after 5 days by fluorescein diacetate assay; assay type: functional, organism-based
How it was run: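 Primary HTS: HeLa cells co-incubated with C. albicans plus a single compound at ~20 μM for 5 days. Viability checked microscopically at 18 h and quantified at day 5 by fluorescein diacetate fluorescence. Wells also scanned visually for yeast growth. Hit criterion: >40% signal relative to the uninfected untreated HeLa (~100%) and infected untreated HeLa (~0%) controls.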

Row | SMILES | inhibition
1 | COc1cccc(Cn2c(C(C)(C)N)nc3ccccc32)c1 | inactive
2 | COc1cccc(Cn2c([C@@H](N)CC(C)C)nc3cc(Cl)c(Cl)cc32)c1 | inactive
3 | CC(C)(N)c1nc2cc(C(F)(F)F)ccc2n1Cc1cccc(Cl)c1 | inactive
4 | CC(C)(N)c1nc2cc(Cl)c(Cl)cc2n1Cc1cccc(F)c1 | inactive
5 | CCC(C)[C@H](N)c1nc2ccccc2n1Cc1cccc(Cl)c1 (stereo partly specified) | inactive
6 | COc1cccc(Cn2c([C@@H](N)C(C)C)nc3cc(Cl)c(Cl)cc32)c1 | inactive
7 | Cc1cccc(Cn2c([C@@H](N)C(C)C)nc3cc(C(F)(F)F)ccc32)c1 | inactive
8 | CCC(C)[C@H](N)c1nc2ccccc2n1Cc1cccc(OC)c1 (stereo partly specified) | inactive
9 | CC(C)(N)c1nc2ccccc2n1Cc1cccc(Cl)c1 | inactive
10 | CCC[C@H](N)c1nc2cc(Cl)c(Cl)cc2n1Cc1cccc(Cl)c1 | inactive
11 | Cc1cccc(Cn2c(C(C)(C)N)nc3ccccc32)c1 | inactive
12 | CC(C)[C@H](N)c1nc2cc(Cl)c(Cl)cc2n1Cc1cccc(F)c1 | inactive
13 | CC(C)[C@H](N)c1nc2cc(Cl)c(Cl)cc2n1Cc1cccc(Cl)c1 | inactive
14 | CCC(C)[C@H](N)c1nc2cc(Cl)c(Cl)cc2n1Cc1cccc(Cl)c1 (stereo partly specified) | inactive
15 | C[C@H](N)c1nc2cc(Cl)c(Cl)cc2n1Cc1cccc(Cl)c1 | inactive
16 | CCC[C@H](N)c1nc2cc(C(F)(F)F)ccc2n1Cc1cccc(OC)c1 | inactive
17 | COc1cccc(Cn2c([C@@H](N)C(C)C)nc3ccccc32)c1 | inactive
18 | CCC(C)[C@H](N)c1nc2ccccc2n1Cc1cccc(F)c1 (stereo partly specified) | inactive
19 | CC(C)C[C@H](N)c1nc2cc(C(F)(F)F)ccc2n1Cc1ccc(Cl)cc1 | inactive
20 | CCC(C)[C@H](N)c1nc2cc(Cl)c(Cl)cc2n1Cc1cccc(F)c1 (stereo partly specified) | inactive
21 | COc1cccc(Cn2c([C@@H](N)C(C)C)nc3cc(C(F)(F)F)ccc32)c1 | inactive

Row | SMILES | inhibition
22 | CCC(C)[C@H](N)c1nc2cc(Cl)c(Cl)cc2n1Cc1ccc(Cl)cc1 (stereo partly specified) | inactive
23 | CC(C)(N)c1nc2cc(C(F)(F)F)ccc2n1Cc1cccc(F)c1 | inactive
24 | CC(C)C[C@H](N)c1nc2ccccc2n1Cc1cccc(F)c1 | inactive
25 | CCC(C)[C@H](N)c1nc2cc(C(F)(F)F)ccc2n1Cc1cccc(C)c1 (stereo partly specified) | inactive
26 | CC(C)[C@H](N)c1nc2cc(Cl)c(Cl)cc2n1Cc1ccc(Cl)cc1 | inactive
27 | CC(C)C[C@H](N)c1nc2cc(Cl)c(Cl)cc2n1Cc1cccc(Cl)c1 | inactive
28 | C[C@H](N)c1nc2cc(C(F)(F)F)ccc2n1Cc1ccc(Cl)cc1 | inactive
29 | C[C@H](N)c1nc2ccccc2n1Cc1ccc(Cl)cc1 | inactive
30 | CC(C)C[C@H](N)c1nc2cc(C(F)(F)F)ccc2n1Cc1cccc(Cl)c1 | inactive
31 | CCC(C)[C@H](N)c1nc2cc(C(F)(F)F)ccc2n1Cc1cccc(OC)c1 (stereo partly specified) | inactive
32 | CCC(C)[C@H](N)c1nc2cc(C(F)(F)F)ccc2n1Cc1cccc(Cl)c1 (stereo partly specified) | inactive
33 | Cc1cccc(Cn2c([C@@H](N)C(C)C)nc3cc(Cl)c(Cl)cc32)c1 | inactive
34 | CCC[C@H](N)c1nc2cc(Cl)c(Cl)cc2n1Cc1cccc(C)c1 | inactive
35 | Cc1cccc(Cn2c(C(C)(C)N)nc3cc(Cl)c(Cl)cc32)c1 | inactive
36 | CCC[C@H](N)c1nc2cc(Cl)c(Cl)cc2n1Cc1cccc(OC)c1 | inactive
37 | CCC[C@H](N)c1nc2cc(Cl)c(Cl)cc2n1Cc1ccc(Cl)cc1 | inactive
38 | C[C@H](N)c1nc2ccccc2n1Cc1cccc(F)c1 | inactive
39 | CCC(C)[C@H](N)c1nc2cc(C(F)(F)F)ccc2n1Cc1cccc(F)c1 (stereo partly specified) | inactive
40 | CC(C)C[C@H](N)c1nc2ccccc2n1Cc1cccc(Cl)c1 | inactive
41 | CCC(C)[C@H](N)c1nc2ccccc2n1Cc1cccc(C)c1 (stereo partly specified) | inactive

From ChEMBL document CHEMBL1828627, “High-throughput-screening-based identification and structure-activity relationship characterization defined (S)-2-(1-aminoisobutyl)-1-(3-chlorobenzyl)benzimidazole as a highly antimycotic agent nontoxic to cell lines” (J Med Chem, 2011)
